This is an account of results in ChEMBL document CHEMBL1141579, “Synthesis, cytostatic, and antiviral activity of novel 6-[2-(dialkylamino)ethyl]-, 6-(2-alkoxyethyl)-, 6-[2-(alkylsulfanyl)ethyl]-, and 6-[2-(dialkylamino)vinyl]purine nucleosides” (Bioorg Med Chem, 2008).

Molecules are shown by their SMILES.

Series [1] deals with HL-60. The series can be described thus: Cytostatic activity against human HL60 cells ATCC CCL 240 assessed as cell viability by XTT test. Type of series: functional, cell-based. A digest of the protocol: (§1)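 Cell viability quantified by the XTT spectrophotometric assay. Inhibition expressed as IC50.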
On the technique in general: Tetrazolium dyes change colour on reduction, which living cells bring about.

The test system of series [2] is HL-60. As to the kind of experiment: Cell cycle arrest in human HL60 cells assessed as accumulation in G1 phase at 14 uM relative to control. The format is functional. In a few lines: (§2)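 HL-60 cells treated at the stated concentration, then fixed in ethanol. Stained with propidium iodide in buffer containing RNase A and analysed by flow cytometry. Result given as the ratio of the treated to the control cell fraction in each phase (G1, S, G2/M).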

A further series relates to L1210. As to the kind of experiment: Cytostatic activity against mouse L1210 cells ATCC CCL219 assessed as growth reduction after 72 hrs. Type of series: functional, cell-based. The conditions noted are these: L1210, 72 h. A digest of the protocol: (§3)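 Cells grown in RPMI 1640 with foetal calf serum in 24-well plates. Counted in a haematological analyzer 72 h after drug addition. Inhibition expressed as IC50.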

The nature of series [3]: Cytotoxicity against human Huh7 cells harboring con1 replicon after 3 days by MTT assay. Type of series: cell-based, Huh-7. In a few lines:
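Con-1 replicon-bearing Huh-7 cells were seeded at 8 · 10^3 cells per well in medium without Geneticin. Compound was serially diluted in 100% DMSO and added 1:200, giving 0.5% DMSO final. Cells were incubated at 37 C for 3 days. Toxicity was read at the end, in duplicate (N = 2).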

The test system of series [4] is CCRF-CEM. The series can be described thus: Cytostatic activity against human CCRF-CEM cells ATCC CCL 119 assessed as growth reduction after 72 hrs. Type of series: functional, cell-based. In a few lines: as §3
For another series, the system named is Hepatitis C virus. The series can be described thus: Antiviral activity against HCV 1b Con1 replicon in Huh7 cells. Type of series: functional, organism-based, Hepatitis C virus subtype 1b. To be noted: Huh-7. A digest of the protocol: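 Con-1/lucneo replicon cells seeded at 8 × 10^3 per well in medium without Geneticin. Compounds serially diluted in DMSO and added 1:200 (0.5% DMSO final). Incubated 3 days at 37 C. Cells lysed and luciferase activity read by luminometer. EC50 by non-linear regression, N = 2.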
On the technique in general: A replicon is a self-replicating genome or part of one, used to study replication in cells.

Series [5] deals with HL-60. As to the kind of experiment: Cell cycle arrest in human HL60 cells assessed as accumulation in G2/M phase at 3.5 uM relative to control. The format is functional. A digest of the protocol: as §2
For series [6], the system named is HL-60. As to the kind of experiment: Cytostatic activity against human HL60 cells ATCC CCL 240 assessed as growth reduction after 72 hrs. Type of series: functional, cell-based. The conditions noted are these: HL-60, 72 h. A digest of the protocol: as §3
The subject of series [7] is CCRF-CEM. As to the kind of experiment: Cytostatic activity against human CCRF-CEM cells ATCC CCL 119 assessed as cell viability by XTT test. Type of series: functional, cell-based. In a few lines: as §1
The test system of series [8] is HL-60. As to the kind of experiment: Cell cycle arrest in human HL60 cells assessed as accumulation in S phase at 3.5 uM relative to control. The format is functional. A digest of the protocol:
as §2

For series [9], the system named is HL-60. As to the kind of experiment: Cell cycle arrest in human HL60 cells assessed as accumulation in S phase at 14 uM relative to control. Type of series: functional. A digest of the protocol:
as §2

The subject of series [10] is HL-60. The series can be described thus: Cell cycle arrest in human HL60 cells assessed as accumulation in G2/M phase at 14 uM relative to control. Type of series: functional. A digest of the protocol: as §2
For series [11], the system named is HL-60. The series can be described thus: Cell cycle arrest in human HL60 cells assessed as accumulation in G1 phase at 3.5 uM relative to control. The format is functional. In a few lines:
as §2

A word on the IC50: it is the concentration that inhibits the measured activity by half. In general, CC50 refers to the concentration at which the toxic effect on the cells reaches its halfway point. A low value points to harm at low concentration. One may read the EC50 as the concentration that produces a half-maximal response. A low value points to an effect from little substance. For `CCCCN(CCCC)CCc1ncnc2c1ncn2[C@@H]1O[C@H](CO)[C@@H](O)[C@H]1O`, the IC50 in the series on HL-60 [1] was 13.8 µM; with L1210, 4.4 µM; in the series with CCRF-CEM [4] it was 6.4 µM; in the series with HL-60 [6], 5.3 µM; in the series on CCRF-CEM [7], 4.59 µM. For the same molecule, the Activity was 1.51 with HL-60 [2]; 0.93 in the series on HL-60 [5]; 1.15 in the series with HL-60 [8]; 0.68 in the series on HL-60 [9]; 0.64 in the series with HL-60 [10]; 0.85 with HL-60 [11]. Moreover, the CC50 at 72 h in series [3] was 37 µM. A half-maximal effect in the series with Hepatitis C virus (EC50) was put at 5.6 µM.
